According to article PMC3862411 (International Journal for Parasitology, Drugs and Drug …, 2012):
Where “and” joins values, the source holds several entries; their conditions need not be identical. Equal values may be shown once. Marks after values point to notes of the source that are not given here.

How the values were obtained:
Haemonchus spp. = assay: Adult nematode worm counts and efficacy 14 days post-treatment; format: in vivo; conditions: abomasum, 14 days post-administration, IR 0.2 mg/kg
In short: (§1)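 Romney Marsh lambs (27.2 ± 4.48 kg), naturally infected with resistant GI nematodes and grazing lucerne/clover pasture, got a single intraruminal dose of test compound at 0.2 mg/kg. Six treated and six untreated lambs were killed by captive bolt at day 14. Abomasal, small and large intestinal contents were counted by WAAVP guidelines. Geometric mean worm burdens gave % efficacy, treated versus untreated.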

[1] = test system: resistant Haemonchus contortus; format: in vivo; conditions: for Total mass of H. contortus specimens recovered: day 1 and 2 post-treatment, IR 0.2 mg/kg
In short: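 Infected lambs got test compound intraruminally at 0.2 mg/kg, four killed at 0.5, 1 and 2 days. The total H. contortus mass from abomasal contents was washed in 4 °C saline, blotted, weighed and frozen at −20 °C. Drug was measured by fluorescence HPLC (C18, 0.2% acetic acid/methanol/acetonitrile 1.6/60/38.4, 1.5 ml/min, 30 °C, ex 365/em 475 nm). n = 4.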

Nematodirus spp. = assay: Adult nematode worm counts and efficacy 14 days post-treatment; format: in vivo; conditions: small intestine, 14 days post-administration, IR 0.2 mg/kg
In short: as §1

[2] = format: in vivo, lambs; conditions: for AUC: area under the concentration vs time curve extrapolated to infinity / Cmax: peak plasma concentration / Tmax: time to peak plasma concentration / t 1/2 el: elimination half-life: mean ± SD, n = 6
In short: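 Six infected lambs per group got test compound intraruminally at 0.2 mg/kg. Heparinized jugular blood was taken before and at 0, 3, 6, 9 h and 1–13 days, spun at 2000g for 20 min, and plasma assayed by fluorescence HPLC. Non-compartmental analysis: Cmax observed; AUC by trapezoidal rule extrapolated to infinity; t½ = ln2/λz; MRT from AUMC/AUC. Mean ± SD; ANOVA or Kruskal–Wallis.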

Trichuris spp. = assay: Adult nematode worm counts and efficacy 14 days post-treatment; format: in vivo; conditions: large intestine, 14 days post-administration, IR 0.2 mg/kg
In short: as §1

Trichostrongylus axei = assay: as above; format: in vivo; conditions: abomasum, 14 days post-administration, IR 0.2 mg/kg
In short: as §1

[3] = test system: Trichostrongylus colubriformis; assay: as above; format: in vivo; conditions: small intestine, 14 days post-administration, IR 0.2 mg/kg
In short: as §1

[4] = Drug concentrations in GI contents and mucosal tissues; format: in vivo, lambs; conditions: for Drug concentration, abomasal mucosa / Drug concentration, intestinal mucosa: IR 0.2 mg/kg, lambs
In short: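 After intraruminal 0.2 mg/kg test compound, four infected lambs per time point were killed at 0.5, 1 and 2 days. Abomasal and cranial jejunum contents and mucosal tissue were sampled, stored at −20 °C and assayed by validated fluorescence HPLC (C18, 30 °C, ex 365/em 475 nm). Values are in ng/g, mean ± SD, n = 4.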

Teladorsagia spp. = assay: Adult nematode worm counts and efficacy 14 days post-treatment; format: in vivo; conditions: abomasum, 14 days post-administration, IR 0.2 mg/kg
In short: as §1

Cooperia spp. = assay: as above; format: in vivo; conditions: small intestine, 14 days post-administration, IR 0.2 mg/kg
In short: as §1

resistant GI nematodes = assay: Faecal egg count reduction test; format: in vivo, GI nematodes in lambs; conditions: IR 0.2 mg/kg; for FECRT: 14 days post-treatment vs untreated control; for Mean epg (range), arithmetic mean of eggs per gram of faeces: Day 14 post-treatment
In short: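 Faeces were sampled at day −1 and day 14 after a single intraruminal 0.2 mg/kg dose to naturally infected lambs. Eggs per gram were counted by modified McMaster. FECRT compared arithmetic mean epg of treated versus untreated controls at day 14, with 95% confidence limits per Coles. Counts were compared by Kruskal–Wallis.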

mammalian P-gp = conditions: in vitro; ref Lespine et al., 2007; cited from earlier work
[5] = sheep, plasma, other: intraruminal, 0.2 mg/kg
[6] = sheep (lambs), abomasal mucosa, other: intraruminal, 0.2 mg/kg

Compound	Efficacy, Haemonchus spp. (H. contortus) (Haemonchus spp.) [%]	Worm counts (geometric mean), Haemonchus spp. (Haemonchus spp.)	Total mass of H. contortus specimens recovered [1] [g]	Efficacy, Nematodirus spp. (Nematodirus spp.) [%]	Worm counts (geometric mean), Nematodirus spp. (Nematodirus spp.)	Time up to which drug was detected in plasma ([2]; lambs, IR 0.2 mg/kg)	AUC: area under the concentration vs time curve extrapolated to infinity ([2]; lambs, IR 0.2 mg/kg, plasma)	Cmax: peak plasma concentration ([2]; lambs, IR 0.2 mg/kg, plasma)	Efficacy, Trichuris spp. (Trichuris spp.) [%]	Worm counts (geometric mean), Trichuris spp. (Trichuris spp.)	Efficacy, Trichostrongylus axei (Trichostrongylus axei) [%]	Worm counts (geometric mean), Trichostrongylus axei (Trichostrongylus axei)	Efficacy, Trichostrongylus colubriformis [3] [%]	Worm counts (geometric mean), Trichostrongylus colubriformis [3]	Efficacy, Teladorsagia spp. (Teladorsagia spp.) [%]	Worm counts (geometric mean), Teladorsagia spp. (Teladorsagia spp.)	Efficacy, Cooperia spp. (Cooperia spp.) [%]	Worm counts (geometric mean), Cooperia spp. (Cooperia spp.)	FECRT (resistant GI nematodes)	Mean epg (range), arithmetic mean of eggs per gram of faeces (resistant GI nematodes)	also measured
CC[C@H](C)[C@H]1O[C@]2(CC[C@@H]1C)C[C@@H]1C[C@@H](C/C=C(\C)[C@@H](O[C@H]3C[C@H](OC)[C@@H](O[C@H]4C[C@H](OC)[C@@H](O)[C@H](C)O4)[C@H](C)O3)[C@@H](C)/C=C/C=C3\CO[C@@H]4[C@H](O)C(C)=C[C@@H](C(=O)O1)[C@]34O)O2 [IVM, ivermectin]	20.1	1021	1.02 to 1.38	99.5	4.87	up to 8 days post-treatment	23.6 ± 7.63^a ng d/ml	9.02 ± 1.47^b ng/ml	100	0	100	0	99.3	6.28	99.7	5	98.2	3.08	0%	4620^a (1860–12480)	Tmax: time to peak plasma concentration ([2]; lambs, IR 0.2 mg/kg, plasma): 1.06 ± 0.52^a days; t 1/2 el: elimination half-life ([2]; lambs, IR 0.2 mg/kg, plasma): 1.15 ± 0.30^a days; Drug concentration, abomasal mucosa ([4]; 0.5 days post-treatment): 76.5 ± 9.83^a ng/g; Drug concentration, intestinal mucosa ([4]; 0.5 days post-treatment): 198 ± 55.7^a ng/g; Drug concentration, abomasal mucosa ([4]; 1 day post-treatment): 58.2 ± 8.75^a ng/g; Drug concentration, intestinal mucosa ([4]; 1 day post-treatment): 117 ± 26.8^a ng/g; Drug concentration, abomasal mucosa ([4]; 2 days post-treatment): 42.6 ± 4.53^a ng/g; Drug concentration, intestinal mucosa ([4]; 2 days post-treatment): 128 ± 51.4^a ng/g
CO/N=C1\C[C@]2(C[C@@H]3C[C@@H](C/C=C(\C)C[C@@H](C)/C=C/C=C4\CO[C@@H]5[C@H](O)C(C)=C[C@@H](C(=O)O3)[C@]45O)O2)O[C@H](/C(C)=C/C(C)C)[C@H]1C [MXD, moxidectin]	89.6	133	0.13 to 0.14	100	0	≤ 13 days post-treatment	29.5 ± 3.87^a ng d/ml	–	100	0	100	0	100	0	100	0	100	0	86% and 86.8%	570^b (240–960)	Drug concentrations recovered within adult H. contortus compared to ABM and IVM ([1]; day 2 post-treatment): lower; Affinity by mammalian P-gp compared to avermectin-type compounds (mammalian P-gp): lower affinity; Plasma mean residence time (MRT) compared to ABM and IVM ([2]; lambs, IR 0.2 mg/kg): significant longer; Cmax [2, 5]: 11.3 ± 2.87 ng/mL; Tmax [2, 5]: 13 h; half-life [2, 5]: 113 h; Concentrations in GI contents and mucosal tissues compared to IVM and ABM ([4]; 2 days post-treatment): significantly lower; concentration at 0.5 days [4, 6]: 65.5 ± 9.74 ng/g; concentration at 1 day [4, 6]: 48.3 ± 12.7 ng/g; concentration at 2 days [4, 6]: 30.1 ± 5.8 ng/g
abamectin [ABM]	39.7	769	1.13 to 1.50	99.8	2.32	up to 8 days post-treatment	34.8 ± 11.3^a ng d/ml	13.6 ± 2.64^a ng/ml	100	0	100	0	100	0	100	0	100	0	0%	4460^a (1200–6000)	Tmax: time to peak plasma concentration ([2]; lambs, IR 0.2 mg/kg, plasma): 0.90 ± 0.26^a days; t 1/2 el: elimination half-life ([2]; lambs, IR 0.2 mg/kg, plasma): 1.10 ± 0.25^a days; Drug concentration, abomasal mucosa ([4]; 0.5 days post-treatment): 76.8 ± 11.6^a ng/g; Drug concentration, intestinal mucosa ([4]; 0.5 days post-treatment): 203 ± 11.5^a ng/g; Drug concentration, abomasal mucosa ([4]; 1 day post-treatment): 78 ± 24.2^a ng/g; Drug concentration, intestinal mucosa ([4]; 1 day post-treatment): 152 ± 12.4^a ng/g; Drug concentration, abomasal mucosa ([4]; 2 days post-treatment): 64.6 ± 45.4^ab ng/g; Drug concentration, intestinal mucosa ([4]; 2 days post-treatment): 118 ± 85.9^a ng/g
